Here are results for 6 molecules from ChEMBL document CHEMBL4622915, “Design and synthesis of C-12 dithiocarbamate andrographolide analogues as an anticancer agent” (Bioorg Med Chem Lett, 2020).

Holding throughout (assay type): functional, cell-based
The subject of one test is A549. Briefly: Anticancer activity against human A549 cells assessed as reduction in cell viability measured after 72 hrs by SRB assay. The note with it: A549, 72 h. The method, boiled down:
(§1)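 Adherent cells seeded at 10^4 cells/well and exposed 72 h to compound at 0.1–50 μM, dissolved in DMSO (less than 0.05%). Ellipticine served as positive control. Afterwards cells washed, fixed with TCA, stained with 0.4% SRB in 1% acetic acid. Bound dye extracted and OD read at 515 nm; IC50 derived.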
(The SRB assay estimates cell density from bound dye.)

Test [1] can be described thus: Anticancer activity against rat ASK cells assessed as reduction in cell viability measured after 72 hrs by SRB assay. An outline of the steps:
as §1

Test [2] in a line: Anticancer activity against human KKU-M213 cells assessed as reduction in cell viability measured after 72 hrs by SRB assay. The settings on record: KKU-M213, 72 h. An outline of the steps: as §1
In a further test the test system is HT-29. Briefly: Anticancer activity against human HT-29 cells assessed as reduction in cell viability measured after 72 hrs by SRB assay. The note with it: HT-29, 72 h. The method, boiled down: as §1
The next test deals with P388. As to the kind of experiment: Anticancer activity against mouse P388 cells assessed as reduction in cell viability measured after 48 hrs by SRB assay. The note with it: P388, 48 h. An outline of the steps:
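Suspension cells seeded at 10^4 cells/well and exposed 48 h to compound at 0.1–50 μM, dissolved in DMSO (less than 0.05%). Ellipticine served as positive control. Then washed, TCA-fixed, stained with 0.4% SRB in 1% acetic acid. Protein-bound dye extracted and absorbance read at 515 nm; IC50 taken.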

The next test concerns MCF7. As to the kind of experiment: Anticancer activity against human MCF7 cells assessed as reduction in cell viability measured after 72 hrs by SRB assay. The note with it: MCF7, 72 h. An outline of the steps:
as §1

The next test concerns HuCC-A1. Briefly: Anticancer activity against human HuCCa1 cells assessed as reduction in cell viability measured after 72 hrs by SRB assay. The note with it: HuCC-A1, 72 h. An outline of the steps:
as §1

The nature of test [3]: Anticancer activity against human KKU055 cells assessed as reduction in cell viability measured after 72 hrs by SRB assay. An outline of the steps:
as §1

Another test relates to KB. Briefly: Anticancer activity against human KB cells assessed as reduction in cell viability measured after 72 hrs by SRB assay. An outline of the steps:
as §1

Consider `C=C1CC[C@@H]2[C@](C)(COC(C)=O)[C@H](OC(C)=O)CC[C@@]2(C)[C@@H]1C[C@H](SC(=S)N1CCN(c2ccccc2)CC1)C1=CCOC1=O`, for which the 50% inhibitory concentration (IC50) (commonly the concentration that gives 50% inhibition) in the test on A549 worked out at 28.9 µM; in test [1], 15.6 µM; in test [2], 6.47 µM; in the test with HT-29 it was 8.08 µM; in the test on P388, 4.3 µM; in the test on MCF7, 6.53 µM. Besides, the concentration for half-maximal inhibition (IC50) was determined as 9.59 µM in the test with HuCC-A1, 9.27 µM in test [3] and 23.5 µM in the test with KB.

For `C=C1CC[C@@H]2[C@](C)(COC(C)=O)[C@H](OC(C)=O)CC[C@@]2(C)[C@@H]1C[C@H](SC(=S)N1CCN(C(=O)C2COc3ccccc3O2)CC1)C1=CCOC1=O` (some centres undefined), the IC50 turned out to be 23.4 µM with A549; 25.5 µM in [1]; 6.16 µM in test [2]; 9.18 µM in the test with HT-29; 3.4 µM in the test with P388; 3.92 µM in the test with MCF7. Also, the 50% inhibitory concentration (IC50) with HuCC-A1 amounted to 17.3 µM; in test [3], 5.59 µM; in the test with KB, 22.7 µM.

Regarding `C=C1CC[C@@H]2[C@](C)(COC(C)=O)[C@H](OC(C)=O)CC[C@@]2(C)[C@@H]1C[C@H](SC(=S)N1CCN(c2ccccc2OC)CC1)C1=CCOC1=O`, the IC50 with A549 was found to be 28.5 µM; in test [1], 14.3 µM; in test [2], 5.59 µM; with HT-29 it was 6.58 µM; in the test on P388 it was 5.76 µM; in the test with MCF7, 4.72 µM. Also, the IC50 is 8.08 µM in the test with HuCC-A1, 7.62 µM in test [3] and 17.8 µM in the test on KB.

For the molecule `C=C1CC[C@@H]2[C@](C)(COC(C)=O)[C@H](OC(C)=O)CC[C@@]2(C)[C@@H]1C[C@H](SC(=S)N1CCOCC1)C1=CCOC1=O`, the half-inhibitory concentration (IC50) in the test with A549 is 14.8 µM; in [1], 9.25 µM; in test [2], 5.16 µM; in the test with HT-29, 4.14 µM; in the test on P388 it was 5.74 µM; in the test on MCF7 it was 2.93 µM. For the same molecule, the concentration for half-maximal inhibition (IC50) worked out at 4.79 µM with HuCC-A1, 5.24 µM in test [3] and 5.96 µM with KB.

Regarding `C=C1CC[C@@H]2[C@](C)(COC(C)=O)[C@H](OC(C)=O)CC[C@@]2(C)[C@@H]1C[C@H](SC(=S)N(Cc1ccccc1)Cc1ccccc1)C1=CCOC1=O`, the 50% inhibitory concentration (IC50) turned out to be 22.9 µM with A549; 7.22 µM in [1]; 5.67 µM in test [2]; 6.54 µM in the test with HT-29; 4.94 µM in the test on P388; 4.76 µM with MCF7. Also, the IC50 in the test with HuCC-A1 was found to be 7.64 µM; in [3], 6.02 µM; with KB, 8.66 µM.

For `C=C1CC[C@@H]2[C@](C)(COC(C)=O)[C@H](OC(C)=O)CC[C@@]2(C)[C@@H]1C[C@H](SC(=S)N(C)Cc1ccc(F)cc1)C1=CCOC1=O`, the concentration for half-maximal inhibition (IC50) worked out at 11.6 µM in the test on A549; 16.9 µM in test [1]; 5.15 µM in [2]; 6.14 µM with HT-29; 3.59 µM in the test on P388; 0.68 µM in the test on MCF7. For the same molecule, the figures for the IC50 (with HuCC-A1; in test [3]; in the test on KB) were 7.78 µM, 3.04 µM and 25.7 µM, respectively.
